# Assays:
# [1] = tested on: Convolvulus arvensis; experiment: Herbicidal activity against Convolvulus arvensis assessed as inhibition of fresh weed plant weights at 800 g ai/ha using pre-emergence treatment protocol under field trials conditions measured 30 days post soil treatment relative to untreated control; type: functional; settings: 720 h
# How it was run: (§1)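 Field pre-emergence trial. Treatments were applied to the soil surface within 24 h after maize planting, at 300, 400, 600 and 800 g a.i. ha^-1. Fresh weight of aerial plant parts was measured 30 days later, and percent inhibition calculated relative to the water-sprayed control.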
# [2] = tested on: Echinochloa crus-galli; experiment: Herbicidal activity against Echinochloa crus-galli (barnyard grass) assessed as inhibition of shoot growth at […] measured 7 days post treatment; type: functional; parameters: dose or concentration left out as unconfirmed; settings: 168 h, read-out: GI
# [3] = tested on: Eleusine indica; experiment: Herbicidal activity against Eleusine indica assessed as inhibition of fresh weed plant weights at 400 g ai/ha using pre-emergence treatment protocol under field trials conditions measured 30 days post soil treatment relative to untreated control; type: functional; settings: 720 h; how it was run: as §1
# [4] = tested on: Echinochloa crus-galli; experiment: Herbicidal activity against Echinochloa crus-galli (barnyard grass) assessed as inhibition of root growth at […] measured 7 days post treatment; type: functional; parameters: dose or concentration left out as unconfirmed; settings: 168 h, read-out: GI
# [5] = tested on: Portulaca oleracea; experiment: Herbicidal activity against Portulaca oleracea assessed as inhibition of fresh weed plant weights at 800 g ai/ha using pre-emergence treatment protocol under field trials conditions measured 30 days post soil treatment relative to untreated control; type: functional; settings: 720 h; how it was run: as §1
# [6] = tested on: Echinochloa crus-galli; experiment: Herbicidal activity against Echinochloa crus-galli (barnyard grass) assessed as inhibition of fresh weed plant weights at 600 g ai/ha using pre-emergence treatment protocol under greenhouse conditions relative to untreated control; type: functional
# How it was run: (§2)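 Pre-emergence test in plastic pots kept in a greenhouse at 22-25 °C. Fresh weight of aerial plant parts was measured 20 days later, and percent inhibition calculated relative to water-sprayed controls. Metolachlor served as the positive control. Three replicates were run per concentration.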
# [7] = tested on: Echinochloa crus-galli; experiment: Herbicidal activity against Echinochloa crus-galli (barnyard grass) assessed as inhibition of fresh weed plant weights at 300 g ai/ha using pre-emergence treatment protocol under greenhouse conditions relative to untreated control; type: functional; how it was run: as §2
# [8] = tested on: Digitaria sanguinalis; experiment: Herbicidal activity against Digitaria sanguinalis (hairy crabgrass) assessed as inhibition of fresh weed plant weights at 300 g ai/ha using pre-emergence treatment protocol under field trials conditions measured 30 days post soil treatment relative to untreated control; type: functional; settings: 720 h; how it was run: as §1
# [9] = tested on: Eleusine indica; experiment: Herbicidal activity against Eleusine indica assessed as inhibition of fresh weed plant weights at 800 g ai/ha using pre-emergence treatment protocol under field trials conditions measured 30 days post soil treatment relative to untreated control; type: functional; settings: 720 h; how it was run: as §1
# [10] = tested on: Brassica rapa subsp. oleifera; experiment: Toxicity against Brassica rapa subsp. oleifera var. JING GUAN 1 assessed as inhibition of fresh weed plant weights at 150 g ai/ha using pre-emergence treatment protocol under greenhouse conditions relative to untreated control; type: organism-based; settings: in vivo, other; how it was run: as §2
# [11] = tested on: Digitaria sanguinalis; experiment: Herbicidal activity against Digitaria sanguinalis (hairy crabgrass) assessed as inhibition of fresh weed plant weights at 400 g ai/ha using pre-emergence treatment protocol under field trials conditions measured 30 days post soil treatment relative to untreated control; type: functional; settings: 720 h; how it was run: as §1
# [12] = tested on: Convolvulus arvensis; experiment: Herbicidal activity against Convolvulus arvensis assessed as inhibition of fresh weed plant weights at 400 g ai/ha using pre-emergence treatment protocol under field trials conditions measured 30 days post soil treatment relative to untreated control; type: functional; settings: 720 h; how it was run: as §1
# [13] = tested on: Portulaca oleracea; experiment: Herbicidal activity against Portulaca oleracea assessed as inhibition of fresh weed plant weights at 150 g ai/ha using pre-emergence treatment protocol under greenhouse conditions relative to untreated control; type: functional; how it was run: as §2
# [14] = tested on: Portulaca oleracea; experiment: Herbicidal activity against Portulaca oleracea assessed as inhibition of shoot growth at […] measured 7 days post treatment; type: functional; settings: 168 h, read-out: GI
# How it was run: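 Petri-dish agar assay. A 10 g/L stock of compound in acetone was mixed into molten agar; the untreated control was agar without compound. Seeds were placed on the agar surface and the cups were covered with glass lids. Incubation was 25 ± 1 °C, 50-55% RH, 12 h light/12 h dark, for 7 days. Root and shoot lengths were measured and growth inhibition calculated against the control, in three replicates.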
smiles,measurement,setting,value
Cc1nn(CC(F)(F)F)c(CS(=O)(=O)C2=NOC(C)(C)C2)c1Cl,inhibition at 800 g/ha,[1],40%
same,inhibition of growth,[2],84%
same,inhibition at 400 g/ha,[3],98%
same,inhibition of growth,[4],62%
same,inhibition at 800 g/ha,[5],100%
same,inhibition at 600 g/ha,[6],100%
same,inhibition at 300 g/ha,[7],100%
same,inhibition at 300 g/ha,[8],95%
same,inhibition at 800 g/ha,[9],99%
same,inhibition (INH),[10],7%
same,inhibition at 400 g/ha,[11],98%
same,inhibition at 400 g/ha,[12],16%
same,inhibition at 150 g/ha,[13],70%
same,inhibition of growth at 100000 µg/mL,[14],54%
